From ChEMBL document CHEMBL1157729, “Structure-activity relationship and mechanism of action studies of manzamine analogues for the control of neuroinflammation and cerebral infections” (J Med Chem, 2010)
In brackets after ≈: the same amount, converted by molar mass. Activity calls are given as the source filed them. No cut-off for these calls is given here.

Key:
Plasmodium falciparum [1] = test: Antiplasmodial activity against chloroquine-sensitive Plasmodium falciparum D6 after 72 hrs by LDH assay; type: functional, organism-based; details: Plasmodium falciparum, D6, 72 h; read-out: IC50
Plasmodium falciparum [2] = test: Antiplasmodial activity against chloroquine-resistant Plasmodium falciparum W2 after 72 hrs by LDH assay; type: functional, organism-based; details: Plasmodium falciparum, W2, 72 h; read-out: IC50
Vero = test: Cytotoxicity against african green monkey Vero cells after 48 hrs by neutral red assay; type: cell-based; details: chlorocebus sabaeus
In short: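 Vero cells seeded at 25,000/well and grown 24 h, then exposed to serially diluted samples for 48 h. Viable cells measured by neutral red assay, with doxorubicin as positive control. IC50 taken from dose-response curves.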

[3] = test system: Mycobacterium tuberculosis; test: Antimycobacterial activity against Mycobacterium tuberculosis H37Rv; type: functional, organism-based
Candida albicans = test: Antifungal activity against Candida albicans ATCC 90028; type: functional, organism-based
In short: (§1)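 Broth microdilution per modified CLSI method; samples serially diluted in 20% DMSO/saline, tested in duplicate; inocula set by OD630 of suspensions in incubation broth; growth read at 630 nm before and after incubation; amphotericin B drug control.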

Cryptococcus neoformans = test: Antifungal activity against Cryptococcus neoformans ATCC 90113; type: functional, organism-based; in short: as §1
[4] = test system: Mycobacterium intracellulare; test: Antimycobacterial activity against Mycobacterium intracellular ATCC 23068; type: functional, organism-based
In short: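 Modified Franzblau method; samples serially diluted in 20% DMSO/saline, tested in duplicate; inoculum set by OD630; fluorescence read at 544ex/590em before and after incubation; ciprofloxacin drug control.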

[5] = (§2) Antineuroinflammatory activity in LPS-stimulated rat neonatal microglia assessed as inhibition of PMA-induced superoxide anion production preincubated 15 mins prior to PMA challenge measured after 70 mins; type: functional, cell-based
[6] = (§3) Antineuroinflammatory activity in LPS-stimulated rat neonatal microglia assessed as inhibition of PMA-induced TXB2 production preincubated 15 mins prior to PMA challenge measured after 70 mins; type: functional, cell-based
[7] = Antineuroinflammatory activity in LPS-stimulated rat neonatal microglia assessed as drug level causing 50% PMA-induced LDH release preincubated 15 mins prior to PMA challenge measured after 70 mins; type: functional
In short: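 Neonatal rat microglia (2 × 10^5/well) primed with E. coli LPS 0.3 ng/mL for 17 h at 35.9 °C, washed with HBSS, given compound (0.01–10 μM) or DMSO 15 min, then PMA 1 μM; LDH read spectrophotometrically after 70 min; LDH50 relative to Triton X-100 (0.1%) release; duplicates.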

[8] = test system: Mycobacterium intracellulare; test: Ratio of IC50 for drug to ciprofloxacin against Mycobacterium intracellular ATCC 23068; type: functional
Microglia [9] = test: as §2; type: functional, cell-based
Microglia [10] = test: as §3; type: functional, cell-based
Plasmodium berghei [11] = test: Antiplasmodial activity against Plasmodium berghei NK65 infected in Swiss Webster mice (Mus musculus) assessed as inhibition of parasitaemia at 200 mg/kg, perorally administered 1 day after infection measured after 5 days post infection; type: functional; design: Activity: scale not given: the % may be the effect or the level left; details: route oral
In short: (§4)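 Male Swiss Webster mice (18-20 g, ≥5/group) inoculated i.p. with 2×10^7 P. berghei NK-65 parasitized RBC, given a single oral dose (100 μl, SSV or dilute HCl vehicle); parasitemia by Giemsa-stained tail blood smears days 5–28; activity as % decrease versus untreated controls on day 5.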

Plasmodium berghei [12] = test: Antiplasmodial activity against Plasmodium berghei NK65 infected in Swiss Webster mice (Mus musculus) assessed as average parasitaemia at 200 mg/kg, perorally administered 1 day after infection measured after 5 days post infection; type: functional; details: route oral
In short: (§5)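 Male Swiss Webster mice (18-20 g), at least 5 per group, were inoculated ip with 2×10^7 P. berghei NK-65-parasitized red cells from a donor mouse and given a single oral dose (100 μl). Stock was made in SSV or 0.1 M HCl and diluted in SSV or 0.01 M HCl. Parasitemia was read from Giemsa-stained tail blood smears from day 5 to day 28. Cure meant no parasitemia through day 28.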

Plasmodium berghei [13] = test: Antiplasmodial activity against Plasmodium berghei NK65 infected in Swiss Webster mice (Mus musculus) assessed as average parasitaemia at 200 mg/kg, perorally administered 1 day after infection measured after 14 days post infection; type: functional; details: route oral; in short: as §5
Plasmodium berghei [14] = test: Antiplasmodial activity against Plasmodium berghei NK65 infected in Swiss Webster mice (Mus musculus) assessed as average parasitaemia at 200 mg/kg, perorally administered 1 day after infection measured after 21 days post infection; type: functional; details: route oral; in short: as §5
Plasmodium berghei [15] = test: Antiplasmodial activity against Plasmodium berghei NK65 infected in Swiss Webster mice (Mus musculus) assessed as average parasitaemia at 200 mg/kg, perorally administered 1 day after infection measured after 28 days post infection; type: functional; details: route oral; in short: as §4
Plasmodium berghei [16] = test: Antiplasmodial activity against Plasmodium berghei NK65 infected in Swiss Webster mice (Mus musculus) assessed as parasitaemia cure at 200 mg/kg, perorally administered 1 day after infection measured after 28 days post infection; type: functional; details: route oral; in short: as §5
MDCK = test: Apparent permeability across apical to basolateral side of MDCK cells expressing MDR; type: ADME, cell-based, Canis lupus familiaris; details: dog
In short: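 MDR-MDCK cells (passage 12-40) seeded at 75,000 cells/cm2 and grown 8 days on Transwell inserts to a monolayer. Bidirectional transport over 2 h in HBSS pH 7.4 with test substance at 50 μM and caffeine (5 μM) as standard. Donor and receiver samples quantified by LC-MS. Cumulative amount transported plotted against time to derive apparent permeability.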

Plasmodium berghei [17] = test: Antiplasmodial activity against Plasmodium berghei NK65 infected in Swiss Webster mice (Mus musculus) assessed as average parasitaemia at 200 mg/kg, perorally administered 1 day after infection measured after 10 days post infection; type: functional; details: route oral; in short: as §4
Plasmodium yoelii = test: Antiplasmodial activity against Plasmodium yoelii infected in perorally dosed mice (Mus musculus); type: functional; details: po

SMILES	IC50 (Plasmodium falciparum [1]) [mg/L]	IC50 (Plasmodium falciparum [2]) [mg/L]	IC50 (Vero) [mg/L]	MIC [3] [mg/L]	IC50 (Candida albicans) [mg/L]	IC50 (Cryptococcus neoformans) [mg/L]	IC50 [4] [mg/L]	IC50 [5] [µM]	IC50 [6] [µM]	Activity [7] [µM]	also measured
COc1ccc2[nH]c3c(c2c1)CCNC3C1=C[C@@]2(O)CC/C=C\CCCCN3CC[C@@H]1[C@]1(C[C@@H]4/C=C\CCCCN4[C@H]12)C3 (stereo not given in full)	0.057 (≈ 0.0978 µM)	0.064 (≈ 0.11 µM)	0.2 (≈ 0.343 µM)	> 64	> 20	2 (≈ 3.43 µM)	0.2 (≈ 0.343 µM)	2.2	1.65	3	–
COC(=O)c1cc2c([nH]c3ccccc32)c(C2=C[C@@]3(O)CC/C=C\CCCCN4CC[C@@H]2[C@]2(C[C@@H]5/C=C\CCCCN5[C@H]23)C4)n1	0.011 (≈ 0.0181 µM)	0.015 (≈ 0.0247 µM)	0.2 (≈ 0.33 µM)	> 64	20 (≈ 33 µM)	2 (≈ 3.3 µM)	< 0.02	0.03	0.11	>10	Ratio IC50 [8]: 5
COC(=O)C1Cc2c([nH]c3ccccc23)C(C2=C[C@@]3(O)CC/C=C\CCCCN4CC[C@@H]2[C@]2(C[C@@H]5/C=C\CCCCN5[C@H]23)C4)N1 (stereo not given in full)	0.1 (≈ 0.164 µM)	0.17 (≈ 0.278 µM)	1 (≈ 1.64 µM)	> 64	> 20	3.5 (≈ 5.73 µM)	0.06 (≈ 0.0982 µM)	8.6	4.9	5	Ratio IC50 [8]: 5
COc1ccc2[nH]c3c(C4=C[C@@]5(O)CC/C=C\CCCCN6CC[C@@H]4[C@]4(C[C@@H]7/C=C\CCCCN7[C@H]45)C6)nccc3c2c1 [6-METHOXYMANZAMINE A]	0.028 (≈ 0.0484 µM)	0.058 (≈ 0.1 µM)	0.5 (≈ 0.864 µM)	> 64	5 (≈ 8.64 µM)	3 (≈ 5.18 µM)	0.8 (≈ 1.38 µM)	0.1	0.11	>10	–
O=[N+]([O-])c1ccc2[nH]c3c(C4=C[C@@]5(O)CC/C=C\CCCCN6CC[C@@H]4[C@]4(C[C@@H]7/C=C\CCCCN7[C@H]45)C6)nccc3c2c1 [6-NITROMANZAMINE A]	0.018 (≈ 0.0303 µM)	0.028 (≈ 0.0472 µM)	270 (≈ 455 µM)	1.6 (≈ 2.69 µM)	> 20	2.5 (≈ 4.21 µM)	0.15 (≈ 0.253 µM)	–	–	–	–
CCCCn1c2ccccc2c2ccnc(C3=C[C@@]4(O)CC/C=C\CCCCN5CC[C@@H]3[C@]3(C[C@@H]6/C=C\CCCCN6[C@H]34)C5)c21 [9-N-BUTYLMANZAMINE A]	0.33 (≈ 0.546 µM)	1.3 (≈ 2.15 µM)	2 (≈ 3.31 µM)	128 (≈ 212 µM)	> 20	> 20	> 20	0.12	0.4	>10	–
CCn1c2ccccc2c2ccnc(C3=C[C@@]4(O)CC/C=C\CCCCN5CC[C@@H]3[C@]3(C[C@@H]6/C=C\CCCCN6[C@H]34)C5)c21 [9-N-ETHYLMANZAMINE A]	0.14 (≈ 0.243 µM)	0.47 (≈ 0.815 µM)	1.5 (≈ 2.6 µM)	> 128	20 (≈ 34.7 µM)	10 (≈ 17.3 µM)	0.5 (≈ 0.867 µM)	9.7	> 10	>10	–
CC(C)(C)Cn1c2ccccc2c2ccnc(C3=C[C@@]4(O)CC/C=C\CCCCN5CC[C@@H]3[C@]3(C[C@@H]6/C=C\CCCCN6[C@H]34)C5)c21 [9-N-NEOPENTYLMANZAMINE A]	2.4 (≈ 3.88 µM)	2.8 (≈ 4.52 µM)	0.7 (≈ 1.13 µM)	4 (≈ 6.46 µM)	7 (≈ 11.3 µM)	4 (≈ 6.46 µM)	0.5 (≈ 0.808 µM)	0.07	0.07	>10	–
CCCn1c2ccccc2c2ccnc(C3=C[C@@]4(O)CC/C=C\CCCCN5CC[C@@H]3[C@]3(C[C@@H]6/C=C\CCCCN6[C@H]34)C5)c21 [9-N-PROPYLMANZAMINE A]	0.69 (≈ 1.17 µM)	0.74 (≈ 1.25 µM)	3.7 (≈ 6.26 µM)	37 (≈ 62.6 µM)	> 20	> 20	2 (≈ 3.38 µM)	3	> 10	>10	–
Oc1cccc2c1[nH]c1c(C3=C[C@@]4(O)CCCCCCCCN5CC[C@@H]3[C@]3(C[C@@H]6CCCCCCN6[C@H]34)C5)nccc12 [15,16,32,33-TETRAHYDRO-8-HYDROXYMANZAMINE A]	0.09 (≈ 0.158 µM)	0.62 (≈ 1.09 µM)	–	24 (≈ 42.2 µM)	6 (≈ 10.5 µM)	1.5 (≈ 2.64 µM)	0.1 (≈ 0.176 µM)	> 10	1.97	>10	Activity (Microglia [9]): inactive; Activity (Microglia [10]): inactive
CCN(CC)CCCC(C)Nc1ccnc2cc(Cl)ccc12 (stereo not given) [CHLOROQUINE]	–	–	–	–	–	–	–	–	–	–	Activity (Plasmodium berghei [11]): 100%; Activity (Plasmodium berghei [12]): 0%; Activity (Plasmodium berghei [13]): 0.2%; Activity (Plasmodium berghei [14]): 4%; Activity (Plasmodium berghei [15]): 8%; Activity (Plasmodium berghei [16]): 80%
Cl.O[C@]12C=C(c3nccc4c3[nH]c3ccccc34)[C@@H]3CCN(CCCC/C=C\CC1)C[C@@]31C[C@@H]3/C=C\CCCCN3[C@H]12 [MANZAMINE A HCL]	–	–	–	–	–	–	–	–	–	–	Papp (MDCK): 19 nm/s
C=C[C@H]1CN2CC[C@H]1C[C@H]2[C@H](O)c1ccnc2ccc(OC)cc12 [QUININE]	–	–	–	–	–	–	–	–	–	–	Activity (Plasmodium berghei [11]): 26%; Activity (Plasmodium berghei [12]): 7.3%; Activity (Plasmodium berghei [17]): 14%; Activity (Plasmodium berghei [13]): 32%; Activity (Plasmodium berghei [14]): 45%; Activity (Plasmodium berghei [16]): 0%
C[C@H]1[C@H](OC(=O)CCC(=O)[O-])O[C@@H]2O[C@@]3(C)CC[C@H]4[C@H](C)CC[C@@H]1[C@@]24OO3.[Na+] [SODIUM ARESUNATE]	–	–	–	–	–	–	–	–	–	–	ED50 (Plasmodium yoelii): 4.1 mg/kg; ED90 (Plasmodium yoelii): 17 mg/kg
O[C@]12C=C(c3nccc4c3[nH]c3ccccc34)[C@@H]3CCN(CCCCCCCC1)C[C@@]31C[C@@H]3CCCCCCN3[C@H]12 [TETRAHYDROMANZAMINE A]	–	1.5 (≈ 2.71 µM)	–	50 (≈ 90.4 µM)	7.5 (≈ 13.6 µM)	0.9 (≈ 1.63 µM)	0.45 (≈ 0.814 µM)	> 10	> 10	>10	Activity (Microglia [9]): inactive; Activity (Microglia [10]): inactive
